{"source": "ChEMBL document CHEMBL4308915", "about": "“Synthesis of novel pyrazoline derivatives and the evaluation of death mechanisms involved in their antileukemic activity” (Bioorg Med Chem, 2019)", "key": {"[1]": {"test": "Hemolytic activity in human RBC at 3 times IC50 relative to control", "assay_type": "ADME, cell-based, Erythrocyte", "details": "red blood cells (erythrocytes), read-out: Activity", "in_short": "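RBC from healthy non-smoking volunteers incubated with increasing concentrations of the selected pyrazolines. Saline served as the 0% lysis control and distilled water as the 100% lysis control. Percent hemolysis calculated relative to these controls.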"}, "Jurkat [2]": {"test_system": "Jurkat", "test": "Cell cycle arrest in human Jurkat cells assessed as increase in accumulation at S phase at 30.08 uM after 12 hrs by propidium iodide/RNAse staining based flow cytometric analysis", "assay_type": "functional"}, "Jurkat [3]": {"test_system": "Jurkat", "test": "Induction of apoptosis in human Jurkat cells assessed as decrease in survivin level at 30.08 uM after 12 hrs by flow cytometric analysis relative to control", "assay_type": "functional"}, "PBL": {"test_system": "PBL", "test": "Cytotoxicity against acute leukemia patient-derived PBL cells assessed as reduction in cell viability after 24 hrs", "assay_type": "functional, cell-based", "details": "Homo sapiens", "in_short": "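Mononuclear cells from acute leukemia patient samples (peripheral blood or bone marrow, taken before first treatment at diagnosis or relapse) isolated by Ficoll-Hypaque.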"}, "K562 [4]": {"test_system": "K562", "test": "Cytotoxicity against human K562 cells assessed as reduction in cell viability after 48 hrs by MTT assay", "assay_type": "functional, cell-based", "details": "K562, 48 h"}, "B16-F10": {"test_system": "B16-F10", "test": "Cytotoxicity against mouse B16F10 cells assessed as reduction in cell viability after 24 hrs by MTT assay", "assay_type": "functional, cell-based", "details": "B16-F10, 24 h", "in_short": "(§1)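 MTT viability after 24 h exposure. Cells seeded at 5x10^4 per well and tested at 1-100 µM. Optical density of untreated cells set as 100% viable. IC50 derived by curve fitting. PBMC from healthy non-smoking volunteers, isolated by Ficoll-Hypaque.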"}, "K562 [5]": {"test_system": "K562", "test": "Induction of apoptosis in human K562 cells assessed as increase in FasR expression at 32 uM after 12 hrs by flow cytometric analysis relative to control", "assay_type": "functional"}, "PBMC": {"test_system": "PBMC", "test": "Cytotoxicity against human PBMC assessed as reduction in cell viability after 72 hrs by MTT assay", "assay_type": "cell-based"}, "Jurkat [6]": {"test_system": "Jurkat", "test": "Cytotoxicity against human Jurkat cells assessed as reduction in cell viability after 72 hrs by MTT assay", "assay_type": "functional, cell-based"}, "[7]": {"test": "Selectivity index, ratio of IC50 for human PBMC to IC50 for human K562 cells after 24 hrs", "assay_type": "toxicity", "details": "PBMC versus K562 cells, read-out: Ratio IC50", "in_short": "(§2)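 MTT viability after 24 h exposure to 1-100µM; untreated control OD taken as 100%. IC50 by curve fitting in each line and in PBMC from six healthy donors (Ficoll-Hypaque). SI = IC50 PBMC / IC50 tumor line; SI ≥5 high, 2–5 moderate, <2 low.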"}, "[8]": {"test": "Selectivity index, ratio of IC50 for human PBMC to IC50 for mouse B16F10 cells after 24 hrs", "assay_type": "toxicity", "details": "PBMC versus B16F10 cells, read-out: Ratio IC50", "in_short": "as §2"}, "Jurkat [9]": {"test_system": "Jurkat", "test": "Induction of apoptosis in human Jurkat cells assessed as increase in AIF release at 30.08 uM after 12 hrs by flow cytometric analysis relative to control", "assay_type": "functional"}, "Jurkat [10]": {"test_system": "Jurkat", "test": "Cytotoxicity against human Jurkat cells assessed as reduction in cell viability after 24 hrs by MTT assay", "assay_type": "functional, cell-based", "in_short": "as §1"}, "K562 [11]": {"test_system": "K562", "test": "Induction of apoptosis in human K562 cells assessed as increase in loss of membrane integrity at 32 uM by acridine orange/ethidium bromide staining-based fluorescence microscopic analysis", "assay_type": "functional, cell-based"}}, "note": "The source made the active and inactive calls. The rule behind the calls is not given here.", "data": [{"compound": "COc1cc(C2=NN(C(C)=O)C(c3ccc(Br)cc3)C2)cc(OC)c1OC", "note": "(stereo not given)", "values": [{"measurement": "hemolysis at 3 times IC50", "setting": "[1]", "result": 1.6, "unit": "%"}, {"measurement": "Activity", "setting": "Jurkat [2]", "result": "inactive"}, {"measurement": "Activity", "setting": "Jurkat [3]", "result": 10.7, "unit": "%"}, {"measurement": "Activity", "setting": "PBL", "result": "Dose-dependent effect"}, {"measurement": "IC50", "setting": "PBL", "result": "11.8 to 142", "unit": "µM"}, {"measurement": "IC50", "setting": "K562 [4]", "result": 16.2, "unit": "µM"}, {"measurement": "IC50", "setting": "B16-F10", "result": 98.7, "unit": "µM"}, {"measurement": "Activity", "setting": "K562 [5]", "result": 21.3, "unit": "%"}, {"measurement": "IC50", "setting": "PBMC", "result": 118, "unit": "µM"}, {"measurement": "IC50", "setting": "Jurkat [6]", "result": 15.6, "unit": "µM"}, {"measurement": "selectivity ratio at 24 h", "setting": "[7]", "result": 11}, {"measurement": "selectivity ratio at 24 h", "setting": "[8]", "result": 3.4}, {"measurement": "Activity", "setting": "Jurkat [9]", "result": 33.2, "unit": "%"}, {"measurement": "IC50", "setting": "Jurkat [10]", "result": 30.8, "unit": "µM"}, {"measurement": "Activity", "setting": "K562 [11]", "result": "Active"}]}]}
